In the library only some 2.9% were active in any assay of this set; here they are far more common.
MEKK3 PB1 HTS = modulators of MEKK3-MEK5 PB1 binding, primary screen, biochemical, wildtype MEKK3, multiplex bead flow cytometry, Alexa488-MEK5 | Mitogen-activated protein kinase kinase kinase 3 (Homo sapiens), Q99759 | bead-based flow cytometry, Alexa488-MEK5 binding to MEKK3; actives lie on both sides; 0 = blocked by unlabeled MEK5, 100 = vehicle | binding response (% of control), % at 10 µM | 290,000 compounds, 1.4% hits | AID 1529, 2009;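 active = binding response more than 3 SD above or below the average of its plate-row segment, actives on both sides; inconclusive = wells at one plate position flagged as instrument error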;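 note: Alexa488 bead fluorescence after subtracting the streptavidin-only scavenger bead signal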
Target sequence (Q99759 whole entry, looked up): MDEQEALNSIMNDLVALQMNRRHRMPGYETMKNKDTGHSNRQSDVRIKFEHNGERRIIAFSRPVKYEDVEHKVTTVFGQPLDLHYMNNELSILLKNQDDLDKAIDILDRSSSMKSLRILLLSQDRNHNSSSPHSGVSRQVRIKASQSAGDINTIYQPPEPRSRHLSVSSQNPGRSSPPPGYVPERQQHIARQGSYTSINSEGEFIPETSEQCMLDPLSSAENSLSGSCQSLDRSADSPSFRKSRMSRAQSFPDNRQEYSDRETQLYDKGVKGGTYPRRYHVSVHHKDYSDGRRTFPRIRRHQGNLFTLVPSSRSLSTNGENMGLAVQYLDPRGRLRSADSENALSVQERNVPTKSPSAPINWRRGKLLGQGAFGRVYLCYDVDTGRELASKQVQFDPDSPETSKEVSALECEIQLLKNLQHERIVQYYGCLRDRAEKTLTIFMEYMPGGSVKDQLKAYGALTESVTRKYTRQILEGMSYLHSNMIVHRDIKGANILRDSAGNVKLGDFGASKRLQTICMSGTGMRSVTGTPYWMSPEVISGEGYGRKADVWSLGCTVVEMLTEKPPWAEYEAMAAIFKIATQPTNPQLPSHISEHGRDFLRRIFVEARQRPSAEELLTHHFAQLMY
Apaf1 inhib = inhibitors of human Apaf-1 apoptosome, primary screen, biochemical, DEVD-Rh110 fluorescence, uHTS; Apoptotic protease-activating factor 1 (Homo sapiens), O14727; reconstituted apoptosome caspase-3 activity; inhibition, % at 20 µM; 330,000 compounds, 0.71% hits; active = inhibition of at least 40% at 20 µM;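 note: plate controls were DMSO wells for no effect and DEVD-CHO caspase inhibitor wells for full effect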
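Medium: Hepes buffer, pH 7.5 / System: biochemical Apaf-1 apoptosome reconstitution / Measured by: Rh110 fluorescence, excitation 480 nm, emission 540 nm / Times: compound with Apaf-1, dATP, procaspase-3 30 min, then 50 min reaction, room temperature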
UBC13 inh = UBC13 polyubiquitin chain formation inhibitors, primary screen, biochemical, TR-FRET, uHTS; inhibition, % at 20 µM; 330,000 compounds, 0.47% hits; AID 485273, 2010; in the data active = inhibition above about 45%, passing the limit was not always enough; inconclusive = no clear call, values can overlap the other calls
MEKK2mut PB1 HTS = MEK5 binding signal on mutant MEKK2 PB1, primary screen, biochemical, multiplex bead flow cytometry, Alexa488-MEK5; Alexa488-MEK5 binding to MEKK2 mutant; percent response, % at 10 µM; 290,000 compounds, 0.35% hits; AID 1530, 2009; in the data active = percent response above about 24%, passing the limit was not always enough
MEKK2wt PB1 HTS = modulators of MEK5 binding to wildtype MEKK2, primary screen, biochemical, multiplex bead flow cytometry, Alexa488-MEK5; AID 1531, 2009; 290,000 compounds, 1.1% hits; binding response (% of control), % at 10 µM; Alexa488-MEK5 binding to MEKK2 WT; actives lie on both sides; in the data active = binding response below about 67% or above about 130%; inconclusive = no clear call, values can overlap the other calls; inactive = in between
MEKK2wt confirm = modulators of MEK5 binding to wildtype MEKK2, confirmation, biochemical, single concentration, multiplex bead flow cytometry; shares compounds with MEKK3 PB1 HTS; binding response (% of control), % at 10 µM; Alexa488-MEK5 binding to MEKK2 WT; actives lie on both sides; 5,900 compounds, 2.4% hits; in the data active = binding response below about 16% or above about 210%; inactive = in between
MEKK2mut-MEK5 = mutant MEKK2 PB1-MEK5 binding signal retest – biochemical, single concentration, multiplex bead flow cytometry, confirmation. shares compounds with MEKK3 PB1 HTS. Alexa488-MEK5 binding to MEKK2 mutant. percent response, % at 10 µM. 5,900 compounds, 2% hits. AID 1893, 2009; in the data active = percent response mostly above about 71%, no sharp cut-off; inactive = mostly below about 38%;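 note: higher means compound restores mutant binding toward wildtype level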
MEKK3 confirm = MEKK3 wild-type PB1 binding to MEK5, inhibitors, confirmation, biochemical, bead multiplex flow cytometry, single concentration, wildtype; binding response (% of control), % at 10 µM; 5,900 compounds, 1.8% hits; Alexa488-MEK5 binding to MEKK3; stronger effect = lower value; AID 1894, 2009; shares compounds with MEKK3 PB1 HTS;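 active = binding response below 72% of control, or above a set upper limit, though filed actives all read lower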;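 note: 100% = DMSO only wells and 0% = binding blocked by excess unlabeled MEK5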
Active calls of the source: *; u = inconclusive; x = not tested or not shown; ! = a repeat was not active; [ ] = another dose, or the depositor's remark.

SMILES | MEKK3 PB1 HTS | Apaf1 inhib | UBC13 inh | MEKK2mut PB1 HTS | MEKK2wt PB1 HTS | MEKK2wt confirm | MEKK2mut-MEK5 | MEKK3 confirm
O=C(O)c1cccc(NC(=S)N/N=C/c2ccccn2)c1 | 159* | -7 | -11 | 6 | 128 | 107 | 2 | 104
Cc1c(N=C/C=C2\N(C)c3ccccc3C2(C)C)c(=O)n(-c2ccccc2)n1C | 92 | -22 | -2 | -8 | 90 | x | x | x
COc1ccc(CCNCc2cc(C)n(-c3ccc(OC)cc3)c2C)cc1 | 97 | 8 | 19 | 61* | 184* | 148 | 22 | 99
CC(C)(C)C1CCC(=NNC(=O)c2ccco2)CC1 (stereo not given) | 100 | 6 | -9 | 3 | 100 | x | x | x
COc1ccc2[nH]c(=O)c(CN(C(=O)c3cccnc3)c3cc(C)ccc3C)cc2c1 | 96 | -21 | 4 | 1 | 98 | x | x | x
COc1ccc2c(c1)c1ncn(CCN3CCCCC3)c(=O)c1n2C | 78 | 6 | 14 | -2 | 88 | x | x | x
Cc1cc[n+](C(C)C(=O)c2ccc(-c3ccccc3)cc2)cc1 (stereo not given) | 106 | 15 | 4 | 29 | 152* | 101 | -2 | 97
CC(NC(=O)c1ccc(F)cc1)C(c1cccs1)N1CCN(C)CC1 (stereo not given) | 95 | -12 | -5 | -1 | 96 | x | x | x
COc1cc2oc(-c3ccc(O)cc3)cc(=O)c2c(OC)c1O | 37*[inhibitor] | 1 | 25 | -14 | 35*[inhibitor] | 100 | -5 | 101
COc1ccc(-[n+]2c(C)cc(/C=C3\Sc4ccccc4N3C)cc2C)cc1 | 71*[inhibitor] | 18 | -74 | -5 | 29*[inhibitor] | 61 | -22 | 88
Cc1cc(/C=C2/SC(=O)N(CC(=O)N3CCOCC3)C2=O)c(C)n1-c1ccccc1F | 148* | 3 | -2 | 0 | 105 | 103 | -8 | 98
COc1cc(OC)c2ccc(=O)oc2c1C(CCN1CCCC(C)C1)c1ccc(N(C)C)cc1 (stereo not given) | 96 | 7 | 18 | 2 | 104 | x | x | x
CN(C(=O)COC(=O)C(Cc1ccccc1)NC(=O)c1ccccc1)c1ccccc1 (stereo not given) | 134* | -1 | 5 | 0 | 106 | 101 | -8 | 98
O=C(NCc1cnn(-c2ccccc2)c1)C1CCC(=O)N(C2CC2)C1 (stereo not given) | 102 | -2 | -6 | 4 | 105 | x | x | x
O=C(c1cccc(S(=O)(=O)N2CCOCC2)c1)N(Cc1nnc(-c2ccccc2Cl)o1)C1CC1 | x | 1 | -5 | x | x | x | x | x
O=C(NCCCN1CCCC1)c1cc2c(Cl)nc3ccccc3c2s1 | 103 | 4 | 4 | 17 | 142* | 143 | 21 | 107
CC(NS(=O)(=O)c1ccc(OCC(=O)NCc2ccccn2)cc1)c1ccccc1 (stereo not given) | 106 | -2 | 0 | 1 | 105 | x | x | x
CC1(C)CC(=O)C(Sc2ccc(Br)cc2)=C(O)C1 | 73*[inhibitor] | -9 | 8 | -4 | 84 | 98 | -7 | 90
CCc1ccccc1NC(=O)CNC(=O)c1ccccc1OCc1c(C)noc1C | x | 2 | -5 | x | x | x | x | x
c1ccc2[nH]c(-c3ccncc3)nc2c1 | 42*![inhibitor] | 1 | 9 | -13 | 46*![inhibitor] | 106 | 12 | 108
Cn1c(=O)c2ncn(CC(=O)N/N=C/C=C/c3ccccc3)c2n(C)c1=O | 107 | 1 | -14 | -9 | 91 | x | x | x
COc1ccc(/C=C(/NC(=O)c2ccc(OC)c(OC)c2)C(=O)NCCCn2ccnc2)cc1 | 100 | -6 | -2 | -3 | 101 | x | x | x
O=C(Nc1ccc(Cl)c(Cl)c1)c1ccc(Cl)c(Cl)c1 | 97 | 5 | -1 | 56* | 162* | 142 | 16 | 105
CCOC(=O)C1(CCCc2ccccc2)CCN(C(=O)c2cc(C)nn2CC)CC1 | 100 | 19 | -3 | 2 | 102 | x | x | x
CCN(CC)S(=O)(=O)c1cc(OC)c(Cl)cc1OC | 103 | -2 | 4 | 3 | 100 | x | x | x
SMILES | MEKK3 PB1 HTS | Apaf1 inhib | UBC13 inh | MEKK2mut PB1 HTS | MEKK2wt PB1 HTS | MEKK2wt confirm | MEKK2mut-MEK5 | MEKK3 confirm
COc1ccc2c(c1)c1ncn(CCN3CCCC3)c(=O)c1n2C | 102 | 7 | 1 | 0 | 102 | x | x | x
CCOC(=O)c1c(NC(=O)COc2ccccc2)sc2c1CC(C)(C)NC2(C)C | 92 | 9 | 40 | -1 | 99 | x | x | x
CCOC(=O)c1c(C)n(C)c2ccc(OC)c(NC(=O)CN3CCC(C(=O)OCC)CC3)c12 | 47*[inhibitor] | 14 | 11 | -37 | 55 | 102 | 6 | 102
c1ccc(-c2cn3nc(-c4ccccc4)cnc3n2)cc1 | 104 | x | x | 16 | 102 | x | x | x
CCN(CC)C(=O)c1ccccc1NC(=O)CN1C(=O)c2ccccc2S1(=O)=O | 102 | 0 | -6 | 3 | 106 | x | x | x
CC1CCc2c(sc(NC(=O)c3ccc(N4C(=O)CCC4=O)cc3)c2C(N)=O)C1 (stereo not given) | x | 9 | 27 | x | x | x | x | x
Brc1ccccc1OCCOCCOc1cccc2cccnc12 | 96 | 13 | -2 | -4 | 95 | x | x | x
Cc1cccc(-n2cc(CN3CCN(Cc4nccn4C)CC3)c(-c3cccc(F)c3)n2)c1 | 106 | 11 | 12 | 34 | 153* | 138 | 19 | 107
CC(C)OC(=O)C(C)Oc1ccc(C(=O)NCCc2ccccc2)cc1 (stereo not given) | 123* | 7 | 1 | 4 | 110 | 104 | 6 | 100
CN(C)CC/C=C1\c2ccccc2Sc2cc(F)c(Cl)cc21 | x | 9 | 31 | x | x | x | x | x
CCCC(=O)N1N=C(c2ccccc2)CC1c1cn(C)c2ccccc12 (stereo not given) | 134* | 24 | 19 | 3 | 107 | 100 | -4 | 100
CCCCN(CC)CCCNC(=S)Nc1ccc2nc(N3CCN(C)CC3)cc(C)c2c1 | 97 | -5 | 18 | 15 | 142* | 142 | 21 | 108
C/C=C1\COC(C(=O)NCCCN2CCCC2=O)(C(F)(F)F)C=C1C=C(C)C (stereo not given) | 78*[inhibitor] | -2 | -6 | -7 | 85 | 105 | 19 | 107
Cc1ccc(SCC(=O)N2CCN(S(=O)(=O)c3cccs3)CC2)cc1 | x | 9 | 5 | x | x | x | x | x

Screening data: PubChem BioAssay, several laboratories
